Most compounds without a hit are left out; they make up all but 6.3% or so of the library.
PostGolgi yeast: growth inhibition of a yeast mutant, post-Golgi transport screen | post-Golgi transport phenotypic cell assay | inhibition, % at 10 µM | 98,000 compounds, 0.9% hits | AID 739;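 also: yeast cells grown in 1536-well plates; yeast grown about 18 h at 30C before absorbance read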
Ecoli WT expand: growth inhibitors of E. coli BW25113 wild type; growth inhibition, % at 100 µM; 98,000 compounds, 0.15% hits; AID 710; OD600 absorbance;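 active = growth inhibition above about 50% at one test dose, limit read from the data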;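 also: growth measured after 20 h incubation at 37 °C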
tolC growth inh: E. coli tolC mutant growth inhibition | E. coli BW25113 tolC mutant growth, OD615 | growth inhibition, % at 10 µM (by protocol) | 65,000 compounds, 2.2% hits | AID 573;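 active = growth inhibition at or above a cutoff equal to the mean over every tested compound plus 3 SD, cut at about 60% in these data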;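 also: growth measured after 20 h incubation at 37 °C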
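Test system: tolC-deleted E. coli BW25113; medium: LB with kanamycin 50 µg/mL; compound: single-point testing at 10 µM; incubation: 20 h compound exposure of bacteria at 37 °C; signal: OD at 615 nm; evaluation: growth inhibition in percent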
PostGolgi ctrl: yeast control strain growth, post-Golgi counter-screen; efflux-deficient yeast background strain, growth absorbance A615, 16 h; inhibition, % at 10 µM; 98,000 compounds, 5% hits; AID 738
* marks the source's active call; other numbers are inactive results. Rule as the data show it, unless noted: active = inhibition above about 30%; inactive = the rest.

Screening N#CC1=C(SCC(=O)NC23CC4CC(CC(C4)C2)C3)NC(=O)C(C#N)C12CCCCC2 (stereo unspecified) returned PostGolgi yeast -5, Ecoli WT expand -6, tolC growth inh 86* and PostGolgi ctrl 6.
Screening Cc1cc(C)cc(N2C(=O)CC(N3CCOCC3)C2=O)c1 (stereo unspecified) returned PostGolgi yeast 6, Ecoli WT expand 1, tolC growth inh -31 and PostGolgi ctrl -2.
For Cc1ccc(N2CC(C(=O)NCc3ccccn3)CC2=O)cc1 (stereo unspecified) the results were PostGolgi yeast -2, Ecoli WT expand 3, tolC growth inh -29 and PostGolgi ctrl 12.
`O=C(CCSc1nnc2scc(-c3ccccc3)n12)Nc1nc(-c2ccccc2)ns1` gave PostGolgi yeast 4, Ecoli WT expand -7, tolC growth inh 65* and PostGolgi ctrl -5.
For CCCOc1nc2c(c(=O)n(C)c(=O)n2C)n1Cc1cccc2ccccc12 the results were PostGolgi yeast 4, Ecoli WT expand -6, tolC growth inh 65* and PostGolgi ctrl 37*.
Cc1ccc(-c2csc(N(C)C(=O)c3c(C)nn(-c4ccccc4)c3Cl)n2)cc1 was read as PostGolgi yeast 13, Ecoli WT expand -12 and PostGolgi ctrl 2.
Screening Cc1cccc(OCc2nnc(SCc3cc(=O)n4cc(Br)ccc4n3)o2)c1 returned PostGolgi yeast 8, Ecoli WT expand -1, tolC growth inh 13 and PostGolgi ctrl 8.
`CCN(CC)S(=O)(=O)c1ccc(NC2CCCc3ccccc32)nc1` (stereo unspecified) gave PostGolgi yeast 4, Ecoli WT expand -10, tolC growth inh 16 and PostGolgi ctrl 48*.
Screening COc1cc(N)c(Cl)cc1NC(=O)c1ccccc1 returned PostGolgi yeast 8, Ecoli WT expand 3, tolC growth inh -5 and PostGolgi ctrl 39*.
`CCOC(=O)C1=C(C)N=c2s/c(=C/c3ccco3)c(=O)n2C1c1cccc(OC)c1` (stereo unspecified) gave PostGolgi yeast -12, Ecoli WT expand -24, tolC growth inh 16 and PostGolgi ctrl 15.
Screening Cc1csc(NC(=O)c2cccc(Cn3nc(C)c(Br)c3C)c2)n1 returned PostGolgi yeast 8, Ecoli WT expand -1, tolC growth inh 73* and PostGolgi ctrl 15.
For COc1cc(NS(=O)(=O)c2ccc(C)cc2)c2ncccc2c1 the results were PostGolgi yeast -1, Ecoli WT expand -5, tolC growth inh 26 and PostGolgi ctrl 36*.
`CC(C)N1CCC2(CC1)N=C(c1ccc3c(c1)OCO3)CC(c1cc(Cl)ccc1O)N2` (stereo unspecified) gave PostGolgi yeast 15, Ecoli WT expand 29, tolC growth inh 100* and PostGolgi ctrl 50*.
Screening O=C(Oc1ccc(Cl)c2cccnc12)c1ccco1 returned PostGolgi yeast -5, Ecoli WT expand 100* and PostGolgi ctrl 12.
O=C(COc1ccccc1)NNc1c2ccccc2nc2ccccc12 was read as PostGolgi yeast -4, Ecoli WT expand 4 and PostGolgi ctrl 44*.
`Oc1oc(-c2ccccc2)nc1C=NCc1ccncc1` gave PostGolgi yeast 2, Ecoli WT expand 8, tolC growth inh 8 and PostGolgi ctrl 3.
`COc1cnc(-c2ccccn2)nc1Oc1ccc(Cl)c2ccccc12` gave PostGolgi yeast 24, Ecoli WT expand -1 and PostGolgi ctrl 63*.
CCc1ccc(C(=O)Cn2ncc(Cl)c(Cl)c2=O)cc1 was read as PostGolgi yeast -3, Ecoli WT expand -1 and PostGolgi ctrl 7.
For CCOc1ccc(C(C)=O)cc1CSc1nnc(-c2cccs2)n1CC1CCCO1 (stereo unspecified) the results were PostGolgi yeast -7, Ecoli WT expand -1, tolC growth inh 11 and PostGolgi ctrl 12.
For CCOC(=O)c1cc(-c2ccccc2)sc1N the results were PostGolgi yeast 6, Ecoli WT expand -1, tolC growth inh 22 and PostGolgi ctrl 5.
CCCCCCCCCOC(=O)C[n+]1csc(CCO)c1C was read as PostGolgi yeast 14, Ecoli WT expand 9 and PostGolgi ctrl 64*.
Screening CCOC(=O)/C(C#N)=C1/C=Nc2ccccc2N1 returned PostGolgi yeast -3, Ecoli WT expand 3, tolC growth inh 2 and PostGolgi ctrl 41*.
`CCOc1[nH]n(-c2ccc(Cl)cc2)c(=O)c1C=Nc1ccc(Cl)cc1` gave PostGolgi yeast -2, Ecoli WT expand -13 and PostGolgi ctrl 6.
For O=C(c1ccccc1)N1CCN(C(=O)c2cc3ccccc3o2)CC1 the results were PostGolgi yeast 3, Ecoli WT expand 1 and PostGolgi ctrl 31*.
COc1ccccc1NC(=O)N1CCCC1C(=O)NCc1ccc2c(c1)OCO2 (stereo unspecified) was read as PostGolgi yeast -4, Ecoli WT expand -12 and PostGolgi ctrl -8.
For CSc1nc2ccc(S(=O)(=O)N3CCCCC3)cc2s1 the results were PostGolgi yeast -1, Ecoli WT expand -9 and PostGolgi ctrl 3.
`COc1ccc(C2CC(c3ccc(OC)cc3)n3nc(NC(=O)c4ccco4)nc3N2)cc1` (stereo unspecified) gave PostGolgi yeast 5, Ecoli WT expand -4, tolC growth inh 43 and PostGolgi ctrl 31*.
Screening COc1ccc(S(=O)(=O)Nc2cc3c(C(C)=O)c(C)oc3c3ccccc23)cc1 returned PostGolgi yeast 4, Ecoli WT expand 6 and PostGolgi ctrl 65*.
`CC(=O)N1CCN=C1SCc1c(F)cccc1Cl` gave PostGolgi yeast 3, Ecoli WT expand 6, tolC growth inh -3 and PostGolgi ctrl 32*.
For Cc1ccccc1Cn1c(Cc2ccccc2)nc2ccccc21 the results were PostGolgi yeast -12, Ecoli WT expand -3 and PostGolgi ctrl 34*.
`Cc1ccnc(N2CCC(C(=O)Nc3cccc(C(F)(F)F)c3)CC2)n1` gave PostGolgi yeast 1, Ecoli WT expand 0, tolC growth inh 65* and PostGolgi ctrl 8.
CCOC(=O)c1c(C)c(C(=O)NCc2ccccn2)c(C)n1CC was read as PostGolgi yeast -1, Ecoli WT expand -2, tolC growth inh -2 and PostGolgi ctrl 19.
`CS(=O)(=O)N(Cc1ccco1)CC(O)Cn1c2ccccc2c2ccccc21` (stereo unspecified) gave PostGolgi yeast -7, Ecoli WT expand -9, tolC growth inh 22 and PostGolgi ctrl 6.
Screening COc1ccc2nc(NCCCNC(=O)c3cc(OC)c(OC)c(OC)c3)c(C#N)cc2c1 returned PostGolgi yeast 34*, Ecoli WT expand 7, tolC growth inh 8 and PostGolgi ctrl 3.
`OC(c1cccc(OCc2ccccc2)c1)c1nnc(-c2ccccc2)o1` (stereo unspecified) gave PostGolgi yeast -1, Ecoli WT expand -10, tolC growth inh 75* and PostGolgi ctrl 56*.
CCc1cc2c(=O)c(-c3nc4ccccc4n3C)c(C)oc2c(CN2CCN(CCO)CC2)c1O was read as PostGolgi yeast 52*, Ecoli WT expand 0, tolC growth inh -7 and PostGolgi ctrl -1.
`COc1ccc(S(=O)(=O)NCc2ccco2)c2ccccc12` gave PostGolgi yeast 4, Ecoli WT expand -11, tolC growth inh 21 and PostGolgi ctrl 34*.
For COc1ccc(Nc2nc(Cl)nc(NCc3ccco3)n2)c(OC)c1 the results were PostGolgi yeast -2, Ecoli WT expand -9 and PostGolgi ctrl 6.
